S1P4 antagonist: human S1P4 receptor antagonism | O95977 | S1P4-expressing cells, antagonist mode, reporter read-out | inhibition, % at 4.98 µM | actives 0.26% (n = 220,000) | AID 1510; in the data active means inhibition above about 29%;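 further: 0% = wells stimulated with agonist and 100% = vehicle wells without agonist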
S1P4 ag: agonists of human S1P4 receptor; S1P4-expressing cell line, agonist reporter assay; activation, % at 4.98 µM; actives 0.35% (n = 220,000); AID 1509; in the data active means activation above about 11%;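 further: 0% = DMSO vehicle and 100% = reference agonist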
TNAP inh no acc: blocks human TNAP activity with no phosphate acceptor present; P05186; purified TNAP, CDP-star luminescence, 30 min; inhibition, % at 20 µM; actives 0.26% (n = 200,000);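 active means tissue-nonspecific alkaline phosphatase inhibition above about 50% at 20 µM in the single-dose screen, limit read from the data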;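 further: 0% = DMSO negative control and 100% = EDTA positive control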
Target sequence (P05186 whole entry, looked up): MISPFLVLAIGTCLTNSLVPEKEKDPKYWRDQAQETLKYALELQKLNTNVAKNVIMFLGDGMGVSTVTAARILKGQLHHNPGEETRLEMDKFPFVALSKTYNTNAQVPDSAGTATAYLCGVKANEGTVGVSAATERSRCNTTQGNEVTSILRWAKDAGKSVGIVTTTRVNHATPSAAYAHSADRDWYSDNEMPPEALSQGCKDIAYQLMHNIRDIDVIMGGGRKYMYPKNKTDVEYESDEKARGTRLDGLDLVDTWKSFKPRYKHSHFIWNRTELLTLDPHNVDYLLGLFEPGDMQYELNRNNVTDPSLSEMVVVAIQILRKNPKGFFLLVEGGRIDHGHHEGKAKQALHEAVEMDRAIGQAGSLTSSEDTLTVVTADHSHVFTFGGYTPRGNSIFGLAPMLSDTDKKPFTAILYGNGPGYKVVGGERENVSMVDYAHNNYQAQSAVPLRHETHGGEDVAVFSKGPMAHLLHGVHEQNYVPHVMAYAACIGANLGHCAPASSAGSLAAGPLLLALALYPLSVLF
TNAP act hi DEA: TNAP (human) activation, high acceptor | purified TNAP, CDP-star luminescence, 1 M DEA, 30 min; stronger effect = higher value; 0 = EDTA background, 1 = DMSO-only activity | activation factor at 20 µM | P05186 | AID 1136 | 200,000 tested, under 10 active;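 active means activation factor at least 2 at 20 µM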
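Control set: EDTA negative control, DMSO positive control / Assay system: human TNAP / Quantity: TNAP 1/800 final / Evaluation: TNAP activation factor scaled between EDTA and DMSO control wells / Measured by: luminescent substrate turnover signal / Compound dosing: one dose, 20 µM / Times: 30 min enzyme reaction at room temperature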
S1P3 antagonist: S1P3 (human) receptor antagonism; CHO S1P3 NFAT-BLA reporter, FRET fluorescence, antagonist mode; actives 0.27% (n = 170,000); inhibition, % at 4.98 µM; AID 485; Q99500;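 active means inhibition above the plate cutoff, the mean inhibition of test wells on that plate plus 3 SD, cut at about 28% in these data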;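 further: cells challenged with S1P at its EC80 of 0.8 µM; blue over green emission ratio from cleaved BLA substrate after 4 h stimulation; 0% = S1P-stimulated wells and 100% = unstimulated DMSO-only wells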
TNAP inh hi DEA: inhibitors of human TNAP at high phosphate acceptor concentration | actives 0.03% (n = 200,000) | P05186 | inhibition, % at 20 µM | purified TNAP, CDP-star luminescence, 1 M DEA;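 active means over 50% inhibition of tissue-nonspecific alkaline phosphatase at 20 µM in the single-dose screen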;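 further: plate controls were DMSO wells for no effect and EDTA-quenched wells as full inhibition for full effect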
Active calls of the source: *; i = inactive; x = not tested or not shown. A selection: hits, their analogues and other compounds. The true share with any hit is near 1.1%.

SMILES	S1P4 antagonist	S1P4 ag	TNAP inh no acc	TNAP act hi DEA	S1P3 antagonist	TNAP inh hi DEA
CCOC(=O)C1=C(N)n2c(s/c(=C/c3ccco3)c2=O)=C(C(=O)OC)C1c1ccco1 (configuration not stated)	-23	1	2	1	81*	0
Cc1ccc(C(=O)n2nc(-n3cccc3)c3c(C)cc(C)nc32)cc1	-20	1	58*	1	-11	0
N#CCCN(Cc1cccs1)C(=O)Nc1ccc(F)cc1	7	1	x	x	-7	x
N#Cc1c(NC(=O)CSc2nnc(-c3ccccc3)o2)sc2c1CCCC2	-3	1	4	0.4	x	63*
COc1ccc(NC(=S)NCCN2CCC(C)CC2)cc1Cl	-8	0	-13	1	-13	-2
O=C(CSc1ccc(F)cc1)NC(=O)NCc1ccccc1	-19	-1	0	1	7	-4
CC(=O)Nc1ccc(C(=O)OCC(=O)N(Cc2ccccc2)C(C)(C)C)cc1	3	-2	-8	0.9	x	11
N#CC(C#N)=C1C=CC=CN1/C(=C\c1ccco1)C(=O)c1ccc(-c2ccccc2)cc1	69*	-3	-4	1	-29	-1
O=C(CSc1nc2[nH]ncc2c(=O)n1-c1ccccc1Br)NCc1ccco1	-11	-1	-13	1	83*	-2
NC(=O)C(c1ccccc1)C1CCCC1 (configuration not stated)	0	1	-12	1.1	x	-7
S=c1[nH]nc(-c2ccco2)n1/N=C/c1ccccc1Cl	-4	-1	21	1	-10	0
C=CCN=c1scc(C)n1/N=C/c1ccc(O)c(O)c1	12	0	77*	0.9	3	8
O=C(CCc1nnc(C2CCCCC2)o1)NCCCOc1cccnc1	1	0	-7	1.1	-4	-5
O=C1c2cccc3c([N+](=O)[O-])ccc(c23)C(=O)N1c1nccs1	99*	0	-10	1	x	-4
OCCN1CCN(c2ncnc3ccc(Br)cc23)CC1	-38	1	-13	1	102*	-5
O=C1c2ccccc2C(=O)N1CCCc1nc2ccccc2c(=O)n1CCCn1ccnc1	-7	-4	53*	0.8	-12	17
O=C(CSc1ccc2c(c1)OCCO2)Nc1cccnc1	-27	1	-7	1	-17	-3
COc1ccc(N(CC(=O)NCCC2=CCCCC2)S(=O)(=O)c2c(C)[nH]c(=O)[nH]c2=O)cc1	6	-1	x	x	1	x
COc1ccc(/C=N/NC(=O)c2cc(C34CC5CC(CC(C5)C3)C4)[nH]n2)cc1O	-5	1	94*	1	x	3
O=c1c2ccccc2ncn1CCOc1ccccc1[N+](=O)[O-]	-2	-1	-10	1	1	-5
Cc1ccc(NS(=O)(=O)c2cc([N+](=O)[O-])ccc2NNC(=S)Nc2cccc(Cl)c2)c(C)c1	1	1	40	0.4	12	58*
N#CCCn1cc(/C=N/NC(N)=S)c(-c2ccccc2)n1	0	0	56*	1	-8	0
Cc1cc(SCC(=O)c2ccc(O)c(O)c2)nc2ccccc12	-2	0	72*	1	8	4
Oc1c(C(c2cccs2)N2CCN(c3ccccc3)CC2)ccc2cccnc12 (configuration not stated)	-9	2	-6	1	x	-2
O=C(CCC(=O)N(CC(=O)NC1CCCCC1)Cc1cccs1)Nc1nccs1	-2	0	x	x	7	x
SMILES	S1P4 antagonist	S1P4 ag	TNAP inh no acc	TNAP act hi DEA	S1P3 antagonist	TNAP inh hi DEA
N#Cc1c(C(F)(F)F)cc(C2CC2)[nH]c1=O	7	-1	-2	1.1	62*	-7
C=CCc1cccc(CNc2nc3ccccc3n2CCC)c1O	7	-3	-8	1	77*	-5
CC1CCCCN1C(=O)COC(=O)c1n[nH]c2ccccc12 (configuration not stated)	5	-3	55*	1	x	-3
CCOc1cc(C(c2c(C)[nH][nH]c2=O)c2c(C)[nH][nH]c2=O)ccc1OS(=O)(=O)c1ccccc1	2	1	24	0.4	x	62*
COc1cc(C2OCC3C(c4ccc(OC5OC(CO)C(O)C(O)C5O)c(OC)c4)OCC23)ccc1O (configuration not stated)	-13	1	64*	1	-11	1
CC(C)C1Cc2nc(Cl)c(C#N)cc2CO1 (configuration not stated)	-2	-1	x	x	-10	x
CCC(C)NC(=O)CS(=O)(=O)Cc1nc(-c2cccc(OC)c2)oc1C (configuration not stated)	-8	1	-12	1	85*	-2
COc1ccc(C2=NN(c3ccccc3)C(=O)/C2=C\c2ccc(O)c(OC)c2)cc1	13	1	50*	0.6	-11	41
CN(C)n1cnc2ccsc2c1=O	6	1	-10	1.1	-10	-7
COCn1c(-c2ccc(OC)c(OC)c2)nc2ccccc21	-3	2	-15	1.1	10	-10
COC(=O)Nc1sc(C(=O)N(C)C)c(C)c1C(=O)OC	-9	1	-8	1	x	0
Cc1[nH]c2ccccc2c1C(=O)CSc1nc2ncc(Cl)cc2[nH]1	-16	0	58*	1	-24	1
CC1=C(C)/C(=N\OS(=O)(=O)c2ccc(C)cc2)C=CC1=O	43*	1	1	1	0	2
COc1ccc(C(C)(C)C)cc1NC(=O)Nc1ccc2c(c1)OCO2	1	-2	-9	1	59*	-2
Cc1ccc(-n2c(SC3CCOC3=O)nc3ccccc3c2=O)cc1 (configuration not stated)	-12	-3	-4	1	-8	-5
O=C(CSc1nc2ccccc2c(=O)n1Cc1ccco1)NCc1ccccc1	5	-1	x	x	76*	x
CC(=O)Nc1ccc(N2C(=O)c3cccc(NC(C)=O)c3C2=O)cc1	-10	3	-11	1	0	-2
O=C(c1n[nH]c2c1CCCC2)n1ccnc1	-28	0	70*	1	-17	-2
Cc1nc2ccccc2c(=O)n1NC(=O)CCC(=O)O	-5	-2	-4	1	-12	1
CCCCc1nc(SCC(=O)Nc2ncccn2)n[nH]1	-17	2	58*	1	x	1
COC(=O)N/N=C/c1sc(N2CCCCC2)nc1-c1cccs1	-2	1	2	1	-10	-1
Cc1nc2ccccn2c(=O)c1CCN1CCC(C(=O)c2ccc(F)cc2)CC1	-1	81*	-4	1	-10	-1
COc1cc(/C=N/N=C2/C(=O)Nc3ccccc32)cc(OC)c1O	12	2	49	0.4	-24	56*

Assay outcomes: PubChem, several laboratories
